Compound activity from PubChem.
Most compounds without a hit are left out; they make up all but 3.8% or so of the library.
KCNK9 block = inhibitors of human KCNK9 two-pore domain potassium channel | B-score at 10 µM | HEK293 KCNK9, FluxOR thallium flux fluorescence; hits give low values | hit rate 1.2% among 310,000 | Q9NPC2;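 active means ratio B-score over 3 SD below the library mean, with starting fluorescence within 5 SD of its mean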;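 further: negative B-score means less thallium flux so channel inhibition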
Target sequence (Q9NPC2 whole entry, looked up, the tested form may be a part): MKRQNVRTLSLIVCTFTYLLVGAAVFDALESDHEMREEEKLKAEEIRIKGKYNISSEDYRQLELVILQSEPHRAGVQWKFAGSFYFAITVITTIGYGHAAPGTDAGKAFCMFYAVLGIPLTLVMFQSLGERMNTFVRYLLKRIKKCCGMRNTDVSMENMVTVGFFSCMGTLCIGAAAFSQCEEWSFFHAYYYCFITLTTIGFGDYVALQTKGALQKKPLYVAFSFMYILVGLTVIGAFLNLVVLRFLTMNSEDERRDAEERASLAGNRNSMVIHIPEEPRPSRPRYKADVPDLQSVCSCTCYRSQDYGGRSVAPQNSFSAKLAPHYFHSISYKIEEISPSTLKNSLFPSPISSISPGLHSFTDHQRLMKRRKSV
hERG rescue = shields human hERG channel from block by proarrhythmic agents | CHO-hERG, FluxOR thallium flux, dofetilide IC70 present | activation (rescue from dofetilide block), less the hit threshold, % at 10 µM | hit rate 0.51% among 310,000;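 active means activation above the mean of controls blocked by dofetilide plus 5 SD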;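 further: thallium influx through hERG after potassium depolarization seen as dye fluorescence rise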
KCNK3 inh = human KCNK3 channel inhibition, primary screen; CHO-KCNK3 thallium flux, FluxOR fluorescence; hits give low values; O14649; B-score at 10 µM; hit rate 0.84% among 340,000;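 active means B-score under library mean minus 4 SD, starting fluorescence ratio at most library mean plus 5 SD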;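 further: more negative B-score means stronger inhibition of thallium flux through KCNK3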
KCNQ1 pot = potentiators or activators of human KCNQ1 potassium channel | CHO-K1 KCNQ1, thallium flux FluxOR fluorescence; hits give high values | B-score at 10 µM | hit rate 0.35% among 310,000 | AID 2648;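 active means fluorescence ratio B-score, a plate-corrected score, at least three library SD, with initial intensity B-score within 5 SD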
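Assay system: stable KCNQ1 CHO-K1 line; medium: assay buffer, equal DMSO in all wells; timing: 90 min dye loading and 20 min compound exposure, both at room temperature; technique: kinetic FluxOR thallium fluorescence, 10-s 1-Hz baseline, 110-s post-stimulus read; read-out basis: B score of baseline-normalized fluorescence ratio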
KCNQ1 inh = blocks the human KCNQ1 potassium channel. B-score at 10 µM. CHO-K1 KCNQ1, FluxOR thallium flux fluorescence; hits give high values. P51787. hit rate 1.3% among 310,000;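 active means compounds whose thallium flux B-score, printed positive for inhibition, exceeds three library SD while starting fluorescence stays within three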;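 further: channel opened by potassium depolarization with thallium stimulus after 20 min compound exposure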
Kir21 block = Kir2.1 (mouse) channel inhibition; P35561; HEK293-Kir2.1, FluxOR thallium flux fluorescence; hits give low values; B-score at 10 µM; hit rate 0.85% among 310,000; AID 1672;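 active means fluorescence ratio B-score at or below minus 3 SD of library scores, with starting-brightness B-score within 2 SD, cut at about -4.2 in these data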;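 further: channel flux triggered by added potassium and thallium sulfate stimulus; B-score of peak minus minimum fluorescence over baseline after thallium stimulus; more negative B-score means stronger Kir2.1 block with less thallium influx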
* = called active by the depositor; i = inactive; · = no result shown; ! = not confirmed by another sample.

SMILES	KCNK9 block	hERG rescue	KCNK3 inh	KCNQ1 pot	KCNQ1 inh	Kir21 block
CCC(=O)O[C@H]1CC[C@H]2[C@@H]3CCC4=CC(=O)CC[C@]4(C)[C@H]3CC[C@]12C	·	·	-8.7*	·	·	·
CCN(CC)c1ccc(N=Cc2c(O)n(Cc3ccccc3)c(=O)[nH]c2=O)cc1	-7.3*!	-12	i	i	7*!	0.35
O=C(CF)NC(NC(=S)Nc1cccc([N+](=O)[O-])c1)C(Cl)(Cl)Cl (configuration not stated)	i	-15	i	i	6*	0.47
O=C1C2C3CCC(O3)C2C(=O)N1c1cccc(F)c1 (configuration not stated)	i	-12	i	i	i	0.39
COC(=O)C1=C(c2ccc(OC)c(OC)c2)C[C@@H]2CC[C@H]1N2C(=O)N1CCC(O)CC1	·	·	i	·	·	·
Cc1ccc(C(=O)N[C@@H](C)CN2C3=NC[C@@H](Cc4ccccc4)N3C[C@H]2Cc2ccc(O)cc2)cc1Br	i	-21	·	i	i	-5.7*
CN(C(=O)Oc1cccc2ccccc12)C1C=CCC1 (configuration not stated)	·	·	i	·	·	·
N#CSCC(=O)N1c2ccccc2CCc2ccccc21	-6.9*	-15	i	i	i	-6.8*
CCC(=O)Nc1ccc(Cl)c(Cl)c1	·	·	i	·	·	·
COc1ccc(CCNCc2ccc(Br)cc2)cc1OC	i	-2	i	i	i	-1.6
O=C(c1ccc2c(c1)OCO2)C1CCCN(Cc2ccc(F)c(F)c2)C1 (configuration not stated)	i	-13	i	i	i	-0.24
CSc1ccc(CNC(C)C(O)c2ccccc2)cc1 (configuration not stated)	i	-16	i	i	i	-5.5*
COc1cccc(NP(=O)(Oc2ccc(Cl)cc2)Oc2ccc(Cl)cc2)c1	-6.7*	-4	i	i	i	0.64
O=C(O)C(Cc1cnc[nH]1)NS(=O)(=O)c1ccc(Cl)cc1 (configuration not stated)	i	-8	i	i	i	0.63
Oc1ccc(-[n+]2c(-c3ccccc3)cc(-c3ccccc3)cc2-c2ccccc2)cc1	-7.3*	-50	i	i	10*	-10*
CN(C)c1ccc(/C=C/C=C/c2sc3ccccc3[n+]2C)cc1	i	-18	i	i	i	0.58
CC[C@@H](O)C[C@H]1CCC[C@@]2(C[C@@H]3OC(=O)/C=C/[C@@](C)(O)[C@@H](O)[C@H](C)[C@@H](O)[C@H](OC4CCC(N(C)C)C(C)O4)[C@@H](O)[C@](C)(O)CCCCC/C=C/[C@@H]4CC(C)(C)O[C@@]4(O)C[C@H](O2)[C@H]3C)O1 (some centres not stated)	·	·	i	·	·	·
CCOC(=O)c1ccc(-[n+]2c(-c3ccccc3)cc(-c3ccccc3)cc2-c2ccccc2)cc1	i	-41	i	i	12*	-11*
CCCCCn1c(=O)c(C(=O)Nc2ccccc2)c(O)c2ccccc21	i	0	i	i	i	-0.71
COC12CCC3(CC1C(C)(O)C(C)(C)C)[C@H]1Cc4ccc(O)c5c4[C@@]3(CCN1CC1CC1)C2O5 (some centres not stated)	·	·	i	·	·	·
CN1CCN(/N=C/c2c(O)n(CCC3=CCCCC3)c(=S)[nH]c2=O)CC1	i	-13	i	i	i	-1.1
C[C@]12CCC(=O)C=C1C=CC1C2CC[C@@]2(C)C1CC[C@@H]2O (some centres not stated)	·	·	i	·	·	·
O=c1[nH]c(=S)[nH]c(O)c1N=Nc1ccc(S(=O)(=O)N2CCc3ccccc32)cc1	i	13*	i	i	i	-0.12
O=C(Cc1ccccc1)Oc1cccc(N2C(=O)CCC2=O)c1	i	-5	i	i	i	2.9
Cc1ccccc1-c1ccc2n1Cc1cnnn1-c1ccccc1-2	·	·	i	·	·	·
SMILES	KCNK9 block	hERG rescue	KCNK3 inh	KCNQ1 pot	KCNQ1 inh	Kir21 block
COc1ccc(CN2CCCC(C(=O)c3ccc(Cl)cc3)C2)c(O)c1 (configuration not stated)	i	-3	i	i	i	-11*
CN1C(=O)C(=Cc2ccccc2OCc2ccccc2Cl)C(=O)N(C)C1=O	i	-8	i	i	i	-3
C=CCN(CC=C)C(=O)CCN1CC1C (configuration not stated)	·	·	i	·	·	·
CC1CCN(C(CC(=O)c2ccccc2)C(=O)c2ccccc2)CC1 (configuration not stated)	·	·	-9.1*	·	·	·
O=C(Nc1cccc(C(F)(F)F)c1)OC1CN2CCC1CC2 (configuration not stated)	i	-4	i	i	i	-1.6
CCCCn1c(=O)c(C(=O)Nc2cnccn2)c(O)c2ccccc21	i	-40	i	i	9*	0.03
CCC(=NCC1CCCO1)c1c(O)n(-c2ccc(OC)cc2)c(=O)[nH]c1=O (configuration not stated)	i	-10	i	i	i	-0.93
CCOC(=O)c1c(C=O)c2ccccc2n1Cc1ccccc1	i	-8	i	i	i	-0.04
CC/C(=N\NC(=O)c1ccccc1)c1c(O)n(C2CCCCC2)c(=O)[nH]c1=O	i	-14	i	i	7*	1.1
C/C=C(\C)C(=O)OC1C(C)=C2C(C1OC(=O)CCCCC)C(C)(OC(C)=O)CC(OC(=O)CCC)C1(O)C2OC(=O)C1(C)O (configuration not stated)	i	-13	·	14*	i	0.08
CCC(=O)c1cn(Cc2ccccc2)c2ccccc12	i	-21	i	i	i	0.01
Cc1nc2ccccc2c(=O)n1-c1cc([N+](=O)[O-])cc([N+](=O)[O-])c1	i	4.7*	i	i	i	-0.08
OC(c1cccc(Cl)c1)(c1cccc(Cl)c1)C1CN2CCC1CC2 (configuration not stated)	i	-25	i	i	i	-4.7*
CCc1n[nH]c(CCN)n1	i	-5	i	i	i	-0.06
O=C1C(Cl)=CC(=Nc2ccc(O)cc2)C=C1Cl	·	·	i	·	·	·
CCN1/C(=C\C=C\C2=[N+](CC)c3ccccc3C2(C)C)C(C)(C)c2ccccc21	i	-56	i	i	21*	-13
CCOc1cc2c(cc1OCC)-n1cccc1C(c1cccc(OCC)c1O)NC2 (configuration not stated)	i	-10	i	i	i	-1.4
O=c1[nH]c(O)c(/C=C2/C=CC(c3cc(Cl)ccc3Cl)=N2)c(=O)[nH]1	i	7.2*	i	i	i	0.34
CCOc1ccccc1CN1C2CCC1CC(c1ccc(C)cc1)C2 (configuration not stated)	i	-12	i	i	12*	-0.46
CCOc1cc(CNCCc2c[nH]c3ccccc23)cc(Cl)c1OCC	i	-18	i	i	i	-7.6*
COc1cc(CCN)ccc1O	·	·	i	·	·	·
CCCCn1c(=O)c(C(=O)NCc2ccc(Cl)cc2)c(O)c2ccccc21	i	-12	i	i	i	-0.12
Cc1ccc(S(=O)(=O)NC(Cc2cnc[nH]2)C(=O)O)cc1 (configuration not stated)	i	10*	i	i	i	0.4
N#CC1=C(N)Oc2cc(O)ccc2C1c1ccc2c(c1)OCO2 (configuration not stated)	-7.5*	-11	i	i	i	0.19
CN1CC(C(=O)c2ccc(Cl)cc2)C(c2ccc(Cl)cc2Cl)C1 (configuration not stated)	i	-16	i	i	i	-5*
